Published values gathered from unrelated publications.
Each line is one published result; the experiments were not run side by side.
Target: Dual specificity protein kinase CLK1 (CLK1, Homo sapiens, UniProt P49759)
Method: competition with immobilised ligand

| read-out | tested at | remaining binding [%] | Compound |
| --- | --- | --- | --- |
| binding | 1 µM | 100 | O=C(Nc1c[nH]nc1C(=O)NC1CCNCC1)c1cc(F)cc(F)c1 |
| binding | 10 µM | 1.1 | c1cncc(-c2cccc(Nc3nccc(NC4CCCCC4)n3)c2)c1 |
| binding | 1 µM | 100 | Cc1c(C(=O)O)cc(-c2ccc(C3CCNCC3)cc2)c2ccc(-c3ccc(C(F)(F)F)cc3)cc12 |
| binding | 1 µM | 8.3 | Cc1cnc(Nc2ccc(C(=O)N3CCC(N4CCCC4)CC3)cc2)nc1-c1cc2ccccc2s1 |
| cell-free assay | 1 µM | 87 | COc1cc(-c2cn(C3CCc4ccccc4N(CC(F)(F)F)C3=O)nn2)ccc1-n1ccc(C)n1 (centres unmarked) |
| binding | 1 µM | 93 | C=CC(=O)N1CCC(C(=O)NCC(=O)N2CCN(c3nc(-c4cnc(N)nc4C(F)F)nc(N4CCOCC4)n3)CC2)CC1 |
| cell-free assay | 0.1 µM | 87 | CS(=O)(=O)N1CCCC(NC(=O)[C@H](CCC2CCCCC2)NC(=O)c2ccc(CNc3ncnc4c3nnn4-c3ccccc3)cc2)C1 (some centres unmarked) |
| binding | 1 µM | 98 | CNC(=O)[C@@H]1CC[C@@H](n2c(-c3ccc4cnccc4c3)nc3ccc(C(=O)NCc4cccc(C(N)=O)c4)cc32)C1 |
| cell-free assay | 0.1 µM | 96.2 | Cc1cc(C)c(-n2ccn3nc(-c4cccnc4)cc23)cc1NC(=O)c1cc(C#N)cc(S(F)(F)(F)(F)F)c1 |
| binding | 1 µM | 3.6 | O=C(NCCCN1CCOCC1)c1ccc(Nc2ncc(Cl)c(-c3ccc(Cl)s3)n2)cc1 |
| binding | 0.1 µM | 67 | C[C@@H](c1ccc(-n2cnc3c(N)ncnc32)cc1)N1CCc2nn(C)c(Cc3ccccc3)c2C1=O |
| binding | 1 µM | 43 | CN(CCCC(F)(F)F)c1nccc(-c2cnn3ncccc23)n1 |
| binding | 1 µM | 13 | O=C(c1ccc(Nc2nccc(-c3cc4ccccc4s3)n2)cc1)N1CCC(N2CCCC2)CC1 |
| cell-free assay | 5 µM | 0.7 | FC(F)(F)Oc1cccc(-c2cnc3ccc(-c4ccncc4)nn23)c1 |
